In ChEMBL document CHEMBL5356993, “Novel pyrazolo[3,4-d]pyrimidine derivatives: design, synthesis, anticancer evaluation, VEGFR-2 inhibition, and antiangiogenic activity” (RSC Med Chem, 2023):

Tests used:
Type in all cases: functional
Conditions in all cases: read-out: GI
OVCAR-5 = assay: Antiproliferative activity against human OVCAR-5 cells assessed as cell growth inhibition at 10 uM incubated for 48 hrs by SRB assay relative to control
Procedure, shortened: (§1)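 Cells plated in 96-well plates at […] cells/well and preincubated 24 h at 37 °C, 5% CO2. Time-zero plates were TCA-fixed. Compound was diluted in medium with 50 µg/mL gentamicin and cells exposed for 48 h. Adherent cells fixed with 10% final TCA; suspension cells with 16% final TCA. Plates stained with 0.4% SRB in 1% acetic acid, dye solubilized in 10 mM Trizma, absorbance read at 515 nm. Percent growth calculated against time-zero and control.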

NCI-H322M = assay: Antiproliferative activity against human NCI-H322M cells assessed as cell growth inhibition at 10 uM incubated for 48 hrs by SRB assay relative to control
NCI-H522 = assay: Antiproliferative activity against human NCI-H522 cells assessed as cell growth inhibition at 10 uM incubated for 48 hrs by SRB assay relative to control; procedure, shortened: as §1
HCC 2998 = assay: Antiproliferative activity against human HCC 2998 cells assessed as cell growth inhibition at 10 uM incubated for 48 hrs by SRB assay relative to control
HCT-15 = assay: Antiproliferative activity against human HCT-15 cells assessed as cell growth inhibition at 10 uM incubated for 48 hrs by SRB assay relative to control
KM12 = assay: Antiproliferative activity against human KM12 cells assessed as cell growth inhibition at 10 uM incubated for 48 hrs by SRB assay relative to control; procedure, shortened: as §1
SF-295 = assay: Antiproliferative activity against human SF-295 cells assessed as cell growth inhibition at 10 uM incubated for 48 hrs by SRB assay relative to control; procedure, shortened: as §1
U-251 = assay: Antiproliferative activity against human U-251 cells assessed as cell growth inhibition at 10 uM incubated for 48 hrs by SRB assay relative to control
Procedure, shortened: (§2)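 Cells pre-incubated 24 h at 37°C, 5% CO2, then exposed to compound (DMSO stock diluted in medium with 50 µg/mL gentamicin) for 48 h. Adherent cells fixed with cold TCA (final 10%, 60 min, 4°C); suspension cells fixed with 16% TCA final. Stained with 0.4% SRB in 1% acetic acid for 10 min, dye solubilized in 10 mM Trizma base, absorbance read at 515 nm. Growth calculated against time-zero and untreated control plates.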

Malme-3M = assay: Antiproliferative activity against human Malme-3M cells assessed as cell growth inhibition at 10 uM incubated for 48 hrs by SRB assay relative to control
M14 = assay: Antiproliferative activity against human M14 cells assessed as cell growth inhibition at 10 uM incubated for 48 hrs by SRB assay relative to control; procedure, shortened: as §1
SK-MEL-2 = assay: Antiproliferative activity against human SK-MEL-2 cells assessed as cell growth inhibition at 10 uM incubated for 48 hrs by SRB assay relative to control; procedure, shortened: as §1
SK-MEL-28 = assay: Antiproliferative activity against human SK-MEL-28 cells assessed as cell growth inhibition at 10 uM incubated for 48 hrs by SRB assay relative to control; procedure, shortened: as §1
SK-MEL-5 = assay: Antiproliferative activity against human SK-MEL-5 cells assessed as cell growth inhibition at 10 uM incubated for 48 hrs by SRB assay relative to control; procedure, shortened: as §1
IGROV-1 = assay: Antiproliferative activity against human IGROV-1 cells assessed as cell growth inhibition at 10 uM incubated for 48 hrs by SRB assay relative to control
OVCAR-3 = assay: Antiproliferative activity against human OVCAR-3 cells assessed as cell growth inhibition at 10 uM incubated for 48 hrs by SRB assay relative to control; procedure, shortened: as §1
OVCAR-8 = assay: Antiproliferative activity against human OVCAR-8 cells assessed as cell growth inhibition at 10 uM incubated for 48 hrs by SRB assay relative to control
SK-OV-3 = assay: Antiproliferative activity against human SK-OV-3 cells assessed as cell growth inhibition at 10 uM incubated for 48 hrs by SRB assay relative to control; procedure, shortened: as §1
ACHN = assay: Antiproliferative activity against human ACHN cells assessed as cell growth inhibition at 10 uM incubated for 48 hrs by SRB assay relative to control
CAKI-1 = assay: Antiproliferative activity against human CAKI-1 cells assessed as cell growth inhibition at 10 uM incubated for 48 hrs by SRB assay relative to control
RXF 393 = assay: Antiproliferative activity against human RXF 393 cells assessed as cell growth inhibition at 10 uM incubated for 48 hrs by SRB assay relative to control; procedure, shortened: as §1
SN12C = assay: Antiproliferative activity against human SN12C cells assessed as cell growth inhibition at 10 uM incubated for 48 hrs by SRB assay relative to control
TK-10 = assay: Antiproliferative activity against human TK-10 cells assessed as cell growth inhibition at 10 uM incubated for 48 hrs by SRB assay relative to control; procedure, shortened: as §2
PC-3 = assay: Antiproliferative activity against human PC-3 cells assessed as cell growth inhibition at 10 uM incubated for 48 hrs by SRB assay relative to control
DU-145 = assay: Antiproliferative activity against human DU-145 cells assessed as cell growth inhibition at 10 uM incubated for 48 hrs by SRB assay relative to control
MCF7 = assay: Antiproliferative activity against human MCF7 cells assessed as cell growth inhibition at 10 uM incubated for 48 hrs by SRB assay relative to control
Hs-578T = assay: Antiproliferative activity against human Hs-578T cells assessed as cell growth inhibition at 10 uM incubated for 48 hrs by SRB assay relative to control; procedure, shortened: as §1
BT-549 = assay: Antiproliferative activity against human BT-549 cells assessed as cell growth inhibition at 10 uM incubated for 48 hrs by SRB assay relative to control
MDA-MB-468 = assay: Antiproliferative activity against human MDA-MB-468 cells assessed as cell growth inhibition at 10 uM incubated for 48 hrs by SRB assay relative to control
RPMI-8226 = assay: Antiproliferative activity against human RPMI-8226 cells assessed as cell growth inhibition at 10 uM incubated for 48 hrs by SRB assay relative to control
MOLT-4 = assay: Antiproliferative activity against human MOLT-4 cells assessed as cell growth inhibition at 10 uM incubated for 48 hrs by SRB assay relative to control
HL-60(TB) = assay: Antiproliferative activity against human HL-60(TB) cells assessed as cell growth inhibition at 10 uM incubated for 48 hrs by SRB assay relative to control
Procedure, shortened: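 Cells were plated at […] cells/well and preincubated 24 h at 37°C, 5% CO2, with time-zero plates TCA-fixed. Compound was diluted from DMSO stock in medium with 50 µg/mL gentamicin, then exposed for 48 h. Settled suspension cells were fixed with 80% TCA (final 16%), stained with 0.4% SRB and solubilized in 10 mM Trizma, A515. Growth was taken relative to Tz and control.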

CCRF-CEM = assay: Antiproliferative activity against human CCRF-CEM cells assessed as cell growth inhibition at 10 uM incubated for 48 hrs by SRB assay relative to control; procedure, shortened: as §1

| SMILES | inhibition of growth at 10 µM (OVCAR-5) | inhibition of growth at 10 µM (NCI-H322M) | inhibition of growth at 10 µM (NCI-H522) | inhibition of growth at 10 µM (HCC 2998) | inhibition of growth at 10 µM (HCT-15) | inhibition of growth at 10 µM (KM12) | inhibition of growth at 10 µM (SF-295) | inhibition of growth at 10 µM (U-251) | inhibition of growth at 10 µM (Malme-3M) | inhibition of growth at 10 µM (M14) | inhibition of growth at 10 µM (SK-MEL-2) | inhibition of growth at 10 µM (SK-MEL-28) | inhibition of growth at 10 µM (SK-MEL-5) | inhibition of growth at 10 µM (IGROV-1) | inhibition of growth at 10 µM (OVCAR-3) | inhibition of growth at 10 µM (OVCAR-8) | inhibition of growth at 10 µM (SK-OV-3) | inhibition of growth at 10 µM (ACHN) | inhibition of growth at 10 µM (CAKI-1) | inhibition of growth at 10 µM (RXF 393) | other results |
| --- | --- | --- | --- | --- | --- | --- | --- | --- | --- | --- | --- | --- | --- | --- | --- | --- | --- | --- | --- | --- | --- |
| Cc1nc2c(cnn2-c2ccccc2)c(=O)n1-c1ccc(NC(=O)c2ccccc2)cc1 | < 15% | < 15% | 20.7% | < 15% | 20.2% | 24.7% | 46.5% | < 15% | 29.8% | 23.6% | < 15% | < 15% | 76.2% | < 15% | 16.8% | 38.4% | 19% | 36.7% | 33.4% | 18.9% | inhibition of growth at 10 µM (SN12C): 24.3%; inhibition of growth at 10 µM (TK-10): 18.6%; inhibition of growth at 10 µM (PC-3): 29.5%; inhibition of growth at 10 µM (DU-145): 18.6%; inhibition of growth at 10 µM (MCF7): 47.1%; inhibition of growth at 10 µM (Hs-578T): 28.9%; inhibition of growth at 10 µM (BT-549): 39.1%; inhibition of growth at 10 µM (MDA-MB-468): 71%; inhibition of growth at 10 µM (RPMI-8226): 43.6%; inhibition of growth at 10 µM (MOLT-4): 68.1%; inhibition of growth at 10 µM (HL-60(TB)): 18.5%; inhibition of growth at 10 µM (CCRF-CEM): 49.5% |
| Cc1nc2c(cnn2-c2ccccc2)c(=O)n1-c1ccc(NC(=O)c2ccc(F)cc2)cc1 | < 15% | < 15% | 36.1% | 20.1% | 33.9% | 35.9% | 60.4% | 18.9% | 31.6% | 37.1% | 22.1% | 16.2% | > 100% | 26.5% | < 15% | 36.3% | < 15% | 39% | 34.3% | 20.9% | inhibition of growth at 10 µM (SN12C): 25.6%; inhibition of growth at 10 µM (TK-10): 29%; inhibition of growth at 10 µM (PC-3): 46.9%; inhibition of growth at 10 µM (DU-145): 19.3%; inhibition of growth at 10 µM (MCF7): 64.2%; inhibition of growth at 10 µM (Hs-578T): 21.3%; inhibition of growth at 10 µM (BT-549): 54%; inhibition of growth at 10 µM (MDA-MB-468): 85.5%; inhibition of growth at 10 µM (RPMI-8226): 64.8%; inhibition of growth at 10 µM (MOLT-4): 94.6%; inhibition of growth at 10 µM (HL-60(TB)): 57.5%; inhibition of growth at 10 µM (CCRF-CEM): 65.2% |
| Cc1nc2c(cnn2-c2ccccc2)c(=O)n1-c1ccc(NC(=O)c2ccc([N+](=O)[O-])cc2)cc1 | < 15% | 17.2% | 38.9% | < 15% | 28.6% | 20.4% | 56.3% | < 15% | 34% | 24.6% | 29.3% | 18.2% | 82.4% | 31.1% | < 15% | 34.1% | < 15% | 39.6% | 31.5% | 26.4% | inhibition of growth at 10 µM (SN12C): 29%; inhibition of growth at 10 µM (TK-10): 31.5%; inhibition of growth at 10 µM (PC-3): 33.7%; inhibition of growth at 10 µM (DU-145): 21%; inhibition of growth at 10 µM (MCF7): 56.7%; inhibition of growth at 10 µM (Hs-578T): 23.1%; inhibition of growth at 10 µM (BT-549): 48.8%; inhibition of growth at 10 µM (MDA-MB-468): 68.6%; inhibition of growth at 10 µM (RPMI-8226): 47.7%; inhibition of growth at 10 µM (MOLT-4): 63.4%; inhibition of growth at 10 µM (HL-60(TB)): 54%; inhibition of growth at 10 µM (CCRF-CEM): 52.5% |
